# T cruzi repl: inhibitors of intracellular T. cruzi growth, primary screen, luminescence, NIH3T3 host cells; T. cruzi beta-gal in NIH3T3, 90 h; inhibition, % (concentration not given with the values); 300,000 tested, 1.4% active; AID 1885, 2009;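 active = mean inhibition across valid replicates above about 55%, limit read from the data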;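 note: signal also drops with host cell toxicity which is not excluded here; 0% = plate median of DMSO wells and 100% = zero luminescence signal; higher percent means less beta-gal luminescence so fewer parasites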
#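 System: NIH/3T3 fibroblasts plus reporter T. cruzi. Medium: DMEM plus 2% FBS. Probe or stimulus: 5000 reporter trypomastigotes per well. Compound: single 50 nL compound addition per well in DMSO. Incubation: co-culture of at least 90 h after 3 h attachment. Detection: GalScreen β-gal luminescence, detergent lysis, 60 min. Evaluation: parasite load inhibition, %.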
# CHOP UPR activ: activators of apoptotic CHOP UPR arm, primary screen, cell-based, CHO-CHOP luciferase reporter, luminescence, uHTS | UPR activation; percent of tunicamycin response over DMSO baseline | activation, % at 10 µM | 330,000 tested, 0.34% active;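 active = at 10 µM dose, activation of 40% or more, normalized to positive control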;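 note: 100% = tunicamycin at 10 µg/mL and 0% = DMSO alone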
#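 System: CHO CHOP reporter cells. Amount: 500 cells per well. Buffer or medium: F12 medium, 10% FBS. Compound dosing: one dose, 10 µM in 0.5% DMSO. Incubation: 6 h compound exposure at 37 °C after overnight seeding. Technique: Steady-Glo luciferase luminescence. Benchmarks: tunicamycin and DMSO controls.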
# Mdm2-MdmX inh: inhibitors of human Mdm2-MdmX association, primary screen, cell-based, luminescence, split luciferase, SaOS-2, uHTS | Protein Mdm4 (Homo sapiens) + E3 ubiquitin-protein ligase Mdm2 (Homo sapiens), … | SaOS-2 split-luciferase Mdm2/MdmX complementation | inhibition, % at 8 µM | 330,000 tested, 3% active;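 active = inhibition of at least 50% at 8 µM in the primary screen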
# CSC inhib: cancer stem cell viability inhibitors, primary screen, luminescence; AID 2717, 2010; cancer stem cell-like cells viability; inhibition, % at 7.5 µM; 300,000 tested, 1.1% active; in the data active = inhibition above about 75%; tested in HMLE shEcad cells
# Beta apoptosis: inhibitors of cytokine-induced beta cell apoptosis, primary screen, luminescence; protection from apoptosis, % (test concentration not listed); 300,000 tested, 0.8% active; INS-1E cytokine-induced death, ATP luminescence, 48 h; percent of positive-control rescue, neutral wells zero;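 active = Every replicate reaches about 75%, or at least half do and their mean reaches it too, limit read from the data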;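 note: 0% = cytokine-treated negative control wells and 100% = positive control rescue; higher means more ATP so stronger rescue from cytokine killing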
# UPR XBP1 act: activators of adaptive XBP1 UPR arm, primary screen, cell-based, CHO-XBP1 luciferase reporter, luminescence, uHTS; IRE1-XBP1 UPR activation; percent of tunicamycin response, DMSO as zero; AID 463104, 2010; activation, % at 20 µM; 330,000 tested, 0.33% active;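 active = versus positive control, 20 µM dose yields 30% or more activation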;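 note: 100% = tunicamycin at 10 µg/mL and 0% = DMSO only wells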
#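 Material: CHO-XBP1 cells stably carrying IRE1-XBP1-driven luciferase reporter / Amount: 1000 cells per well / Compound: 20 µM, 1% DMSO / Times: 6 h treatment, 37 °C / Detection: luciferase luminescence / Measure: % activation of reporter signal versus tunicamycin and DMSO controls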
# Mdm2-MdmX conf: Mdm2-MdmX complex disruptors, retested hits, confirmation, luminescence, single concentration. inhibition, % at 8 µM. 10,000 tested, 55% active. shares compounds with Mdm2-MdmX inh. Mdm2-MdmX binding, luminescent assay; in the data active = inhibition above about 40%
# FLuc counter: full-length luciferase signal inhibition, confirmation, counter-screen for Mdm2/MdmX interaction inhibitor project, cell-based, single concentration, SaOS-2 | shares compounds with Mdm2-MdmX inh | SaOS-2 full-length luciferase counterscreen, luminescence | inhibition, % at 8 µM | 6,200 tested, 77% active | AID 504607, 2011;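 active = mean inhibition at 8 µM reaching about 37%, which flags the compound as non-specific, limit read from the data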;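 note: p53-null SaOS-2 cells with luciferase driven by a doxycycline-inducible promoter; compound on cells about two nights before reading with doxycycline added after day one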
# The depositor's hits bear a star; ? = inconclusive; / = no result given. An excerpt weighted towards active compounds, which were near 5% of everything screened.
SMILES,T cruzi repl,CHOP UPR activ,Mdm2-MdmX inh,CSC inhib,Beta apoptosis,UPR XBP1 act,Mdm2-MdmX conf,FLuc counter
O=C(O/N=C\c1ccc(N2CCCCC2)c([N+](=O)[O-])c1)c1ccc(Cl)cc1Cl,-11,0,9,23,0,-3,/,/
COc1ccc(-n2c(=S)[nH]c3cc(C(=O)NCCCN4CCCC4=O)ccc3c2=O)c(OC)c1,-12,-2,24,-25,-2,-1,/,/
COc1cc(C=O)c(Br)cc1OCc1ccc(C)cc1,13,7,6,5,-8,2,/,/
CCOC(=O)c1sc(=S)n(C)c1NC(=O)c1ccc(C(C)(C)C)cc1,10,-2,61*,37,7,-2,31,/
CC(C)C[C@H]1CN=C(Nc2ccccc2)N1CCCC1CCCC1,42,-1,39,25,38,0,/,/
COc1cccc(/C=N/Nc2cc(N3CCOCC3)ncn2)c1O,-9,0,73*,66,88*,-3,61*,63*
CCN1C(=O)c2cccc3c(NC(=O)C4CCCCC4)ccc1c23,0,-3,55*,6,-9,-1,24,/
COc1ccc(Cl)cc1NC(=O)CN(C)C(=O)c1cn(-c2ccccc2)nc1-c1cccnc1,7,-1,22,-8,1,-4,/,/
Cc1ccc(SCC(=O)Nc2ccc(N3CCN(C)CC3)c(F)c2)c(C)c1,47,0,29,-5,9,5,/,/
O=C(Nc1ccccc1C(=O)Nc1nnc(C(F)(F)F)s1)c1ccccc1,59*,6,97*,195*,12,2,97*,20
CCN1/C(=C/c2ccc3ccccc3[n+]2CCCS(=O)(=O)[O-])C=Cc2cc(C)ccc21,3,/,/,19,30,/,/,/
CC1=C(C(=O)OCc2ccccc2)C(c2ccc([N+](=O)[O-])cc2)NC(=O)N1 (stereo not drawn),9,0,36,-7,-2,-4,/,/
CC1CCC(C(C)C)C(OC(=O)C[n+]2cc(-c3ccc(Cl)cc3)n3c2CCCCC3)C1 (stereo not drawn),56*,1,85*,-4,106*,8,74*,36*
COC(=O)c1ccc(NC(=O)c2ccc(NC(=O)c3ccco3)cc2)cc1,10,2,17,10,0,1,/,/
Cn1c(=O)c(C(=O)COC(=O)c2cc(C(F)(F)F)nc3c(C(F)(F)F)cccc23)c(N)n(CC2CC2)c1=O,-1,4,77*,-11,-6,17,3,/
CCc1ccc(NC(=O)C(C)OC(=O)C2CCN(c3ccc(C(F)(F)F)cn3)CC2)cc1 (stereo not drawn),5,-1,5,-7,-1,-2,/,/
Oc1ccccc1-c1nc(NCc2ccccc2)c2ccccc2n1,11,0,56*,29,-5,-2,33,/
O=C(NC(NC(=S)Nc1c(Cl)cc(Cl)cc1Cl)C(Cl)(Cl)Cl)OCc1ccccc1 (stereo not drawn),74*,2,86*,32,44,14,57*,56*
O=C(CSc1ccc2c(c1)OCCO2)Nc1ccc(Br)cn1,1,2,64*,/,-5,-2,19,/
O=C(CCl)N1c2ccccc2CCc2ccccc21,71*,3,100*,-6,-11,-11,50*,12
CCN(CC)CCNc1nc(-n2nc(C)cc2C)nc2sc3c(c12)CC(C)(C)OC3,?,0,61*,13,-9,-3,35,/
